Laboratory results reported in ChEMBL document CHEMBL5033998, “Discovery of DDO-2213 as a Potent and Orally Bioavailable Inhibitor of the WDR5-Mixed Lineage Leukemia 1 Protein-Protein Interaction for the Treatment of MLL Fusion Leukemia” (J Med Chem, 2021).
Calls of active or inactive are those of the source. No cut-off for these calls is given here.

Columns and labels:
[1] = Metabolic stability in human liver microsomes assessed as half life at 1 uM in presence of NADPH by LC-MS/MS analysis; format: ADME, Microsome
Method in brief: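 Compound at 1 μM preincubated 5 min at 37 °C with human or rat liver microsomes (0.7 mg/mL) in 100 mM PBS pH 7.4; reaction started with 1 mM NADPH.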

[2] = AUC (0 to infinity) in Sprague-Dawley rat at 2 mg/kg, iv measured upto 24 hrs by LC-MS/MS analysis; format: ADME, organism-based; set-up: route intravenous, dose 2 mg/kg, time <=24; conditions: in vivo
[3] = system: MV4-11; assay: Antiproliferative activity against human MV4-11 cells assessed as cell viability incubated for 72 hrs by CCK8 assay; format: functional, cell-based; conditions: MV4-11, 72 h
Method in brief: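 Cells seeded at 3000–6000 per well, exposed to inhibitor at several concentrations for 72 h; viability read with CCK8 kit. MV4-11 and K562 grown in modified IMDM + 10% FBS, pen/strep; MOLM-13 in RPMI-1640 + 10% FBS; HUVEC in modified DMEM + 10% FBS; 37 °C, 5% CO2. IC50 as mean ± SD of three independent experiments.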

[4] = system: MV4-11; assay: Antitumor activity against human MV4-11 cells xenografted in Balb/c nude mouse assessed as tumor growth inhibition at 40 mg/kg, po administered daily for 21 days relative to control; format: functional; conditions: MV4-11, po, 504 h, time 21 day, read-out: TGI
Method in brief: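 Female BALB/c nude mice (6–8 weeks) given ~5 × 10^6 MV4-11 cells in 0.2 mL PBS into the flank; at 100–150 mm3 randomized (6/group) to vehicle (0.9% saline) or 40, 80, 120 mg/kg oral (hydrochloride salt) daily for 21 days. Volume = length × width²/2 every other day; GI% = [1 − (TVt − TV0)/(CVt − CV0)] × 100%.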

[5] = AUC (0 to infinity) in Sprague-Dawley rat at 10 mg/kg, po measured upto 24 hrs by LC-MS/MS analysis; format: ADME, organism-based; set-up: route oral, dose 10 mg/kg, time <=24; conditions: in vivo
Method in brief: (§1)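 Male SD rats, 6–8 weeks, 220 ± 30 g; single oral dose 10 mg/kg (n = 3). Plasma sampled at 0, 0.25, 0.5, 1, 2, 4, 6, 8 and 24 h, stored at −80 °C, quantified by LC-MS/MS; parameters reported as mean ± SEM.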

[6] = target: T1, Histone-lysine N-methyltransferase 2A (Homo sapiens, UniProt Q03164); assay: Inhibition of MLL1 (unknown origin) in human MV4-11 cells assessed as decrease in Hoxa9 mRNA level at 1 to 10 uM measured after 7 days by RT-PCR analysis; conditions: dose 1-10 µM, time 7.0 day
[7] = AUC (0 to t) in Sprague-Dawley rat at 10 mg/kg, po measured upto 24 hrs by LC-MS/MS analysis; format: ADME, organism-based; set-up: route oral, dose 10 mg/kg, time <=24; conditions: in vivo; method in brief: as §1
[8] = Cmax in Sprague-Dawley rat at 10 mg/kg, po measured upto 24 hrs by LC-MS/MS analysis; format: ADME, organism-based; set-up: route oral, dose 10 mg/kg, time <=24; conditions: in vivo; method in brief: as §1
[9] = target: T1, Histone-lysine N-methyltransferase 2A; assay: Inhibition of MLL1 (unknown origin) in human MV4-11 cells assessed as decrease in H3Kme2 level at 1 to 10 uM measured after 7 days by Western blot analysis; format: cell-based
Method in brief: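 MV4-11 cells exposed to 1, 2.5, 5 and 10 μM; H3K4me1/me2/me3 assessed by Western blot with histone H3 as loading control. Blots blocked in 1% BSA 1 h, primary antibody overnight at 4 °C, DyLight 800 secondary 1 h at 37 °C, infrared imaging.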

[10] = Tmax in Sprague-Dawley rat at 10 mg/kg, po measured upto 24 hrs by LC-MS/MS analysis; format: ADME, organism-based; conditions: in vivo; method in brief: as §1

T1 sequence (Q03164 1-2718 limits assumed): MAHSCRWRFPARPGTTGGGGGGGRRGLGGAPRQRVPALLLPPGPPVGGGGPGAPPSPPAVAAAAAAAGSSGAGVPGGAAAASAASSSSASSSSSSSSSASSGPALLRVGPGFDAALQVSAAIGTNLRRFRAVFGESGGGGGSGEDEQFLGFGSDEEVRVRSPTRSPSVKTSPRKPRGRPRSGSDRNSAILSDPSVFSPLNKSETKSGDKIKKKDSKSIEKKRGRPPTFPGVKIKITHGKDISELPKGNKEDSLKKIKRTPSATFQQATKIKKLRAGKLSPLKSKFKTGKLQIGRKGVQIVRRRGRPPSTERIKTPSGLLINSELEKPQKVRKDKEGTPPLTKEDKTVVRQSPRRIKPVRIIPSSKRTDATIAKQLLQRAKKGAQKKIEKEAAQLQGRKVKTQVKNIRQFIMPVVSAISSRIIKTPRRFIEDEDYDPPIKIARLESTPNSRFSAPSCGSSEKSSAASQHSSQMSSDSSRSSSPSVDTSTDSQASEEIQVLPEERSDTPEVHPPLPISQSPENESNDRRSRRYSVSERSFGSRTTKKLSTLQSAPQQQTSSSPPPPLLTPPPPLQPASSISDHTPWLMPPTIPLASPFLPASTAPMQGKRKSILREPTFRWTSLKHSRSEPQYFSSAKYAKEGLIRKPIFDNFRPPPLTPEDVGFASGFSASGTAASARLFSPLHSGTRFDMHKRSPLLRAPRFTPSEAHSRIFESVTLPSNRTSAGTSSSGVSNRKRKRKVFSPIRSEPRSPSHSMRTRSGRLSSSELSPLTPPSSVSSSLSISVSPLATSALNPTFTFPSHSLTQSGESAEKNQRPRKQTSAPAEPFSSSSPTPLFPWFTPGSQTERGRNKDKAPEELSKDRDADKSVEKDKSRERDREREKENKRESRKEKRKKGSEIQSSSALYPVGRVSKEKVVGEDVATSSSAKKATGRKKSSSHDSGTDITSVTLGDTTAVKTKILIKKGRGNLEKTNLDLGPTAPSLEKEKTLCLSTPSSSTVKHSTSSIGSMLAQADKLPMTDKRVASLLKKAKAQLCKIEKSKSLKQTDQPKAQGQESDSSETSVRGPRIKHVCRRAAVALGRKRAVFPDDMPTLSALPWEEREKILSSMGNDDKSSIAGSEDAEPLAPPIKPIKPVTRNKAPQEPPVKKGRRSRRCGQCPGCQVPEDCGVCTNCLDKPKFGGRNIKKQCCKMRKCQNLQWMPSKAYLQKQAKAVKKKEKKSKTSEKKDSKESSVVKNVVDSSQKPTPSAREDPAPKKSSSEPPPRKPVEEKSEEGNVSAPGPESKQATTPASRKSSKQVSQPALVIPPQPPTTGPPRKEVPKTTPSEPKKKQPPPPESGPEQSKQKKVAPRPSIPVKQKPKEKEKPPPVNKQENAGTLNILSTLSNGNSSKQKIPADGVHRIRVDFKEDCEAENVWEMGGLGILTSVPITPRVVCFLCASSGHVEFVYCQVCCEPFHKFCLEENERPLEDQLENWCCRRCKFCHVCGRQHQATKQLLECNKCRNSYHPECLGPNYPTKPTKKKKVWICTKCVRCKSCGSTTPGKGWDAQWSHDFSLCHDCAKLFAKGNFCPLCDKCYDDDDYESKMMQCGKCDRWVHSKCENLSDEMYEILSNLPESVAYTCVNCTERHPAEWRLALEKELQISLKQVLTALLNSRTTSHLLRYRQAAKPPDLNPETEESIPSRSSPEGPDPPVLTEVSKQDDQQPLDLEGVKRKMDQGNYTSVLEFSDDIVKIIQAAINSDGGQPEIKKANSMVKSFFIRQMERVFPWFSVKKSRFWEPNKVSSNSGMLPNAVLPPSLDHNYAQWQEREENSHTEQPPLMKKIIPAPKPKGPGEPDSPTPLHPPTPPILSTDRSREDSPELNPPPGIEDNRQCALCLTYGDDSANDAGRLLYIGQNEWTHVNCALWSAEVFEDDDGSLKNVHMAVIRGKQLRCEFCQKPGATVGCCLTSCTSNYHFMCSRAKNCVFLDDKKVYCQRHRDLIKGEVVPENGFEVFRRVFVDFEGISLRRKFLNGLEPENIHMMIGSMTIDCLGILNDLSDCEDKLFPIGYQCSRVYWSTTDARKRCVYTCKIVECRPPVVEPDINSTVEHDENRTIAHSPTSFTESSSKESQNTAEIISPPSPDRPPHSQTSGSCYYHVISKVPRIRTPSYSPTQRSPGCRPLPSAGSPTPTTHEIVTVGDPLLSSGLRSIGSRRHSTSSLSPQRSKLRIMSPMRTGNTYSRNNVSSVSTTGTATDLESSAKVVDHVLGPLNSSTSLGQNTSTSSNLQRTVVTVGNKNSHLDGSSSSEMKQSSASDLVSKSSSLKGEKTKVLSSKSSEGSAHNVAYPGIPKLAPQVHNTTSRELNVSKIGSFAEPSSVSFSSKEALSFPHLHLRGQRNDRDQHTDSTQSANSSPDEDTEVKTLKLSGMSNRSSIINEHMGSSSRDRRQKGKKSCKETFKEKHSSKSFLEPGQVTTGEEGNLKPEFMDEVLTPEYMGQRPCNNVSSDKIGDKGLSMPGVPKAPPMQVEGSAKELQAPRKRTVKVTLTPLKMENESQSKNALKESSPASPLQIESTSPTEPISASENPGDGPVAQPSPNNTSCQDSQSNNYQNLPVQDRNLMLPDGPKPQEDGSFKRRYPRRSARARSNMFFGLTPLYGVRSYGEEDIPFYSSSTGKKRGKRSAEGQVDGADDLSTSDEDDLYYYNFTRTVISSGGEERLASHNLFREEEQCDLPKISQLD
T1 sequence (Q03164 2719-3969 limits assumed): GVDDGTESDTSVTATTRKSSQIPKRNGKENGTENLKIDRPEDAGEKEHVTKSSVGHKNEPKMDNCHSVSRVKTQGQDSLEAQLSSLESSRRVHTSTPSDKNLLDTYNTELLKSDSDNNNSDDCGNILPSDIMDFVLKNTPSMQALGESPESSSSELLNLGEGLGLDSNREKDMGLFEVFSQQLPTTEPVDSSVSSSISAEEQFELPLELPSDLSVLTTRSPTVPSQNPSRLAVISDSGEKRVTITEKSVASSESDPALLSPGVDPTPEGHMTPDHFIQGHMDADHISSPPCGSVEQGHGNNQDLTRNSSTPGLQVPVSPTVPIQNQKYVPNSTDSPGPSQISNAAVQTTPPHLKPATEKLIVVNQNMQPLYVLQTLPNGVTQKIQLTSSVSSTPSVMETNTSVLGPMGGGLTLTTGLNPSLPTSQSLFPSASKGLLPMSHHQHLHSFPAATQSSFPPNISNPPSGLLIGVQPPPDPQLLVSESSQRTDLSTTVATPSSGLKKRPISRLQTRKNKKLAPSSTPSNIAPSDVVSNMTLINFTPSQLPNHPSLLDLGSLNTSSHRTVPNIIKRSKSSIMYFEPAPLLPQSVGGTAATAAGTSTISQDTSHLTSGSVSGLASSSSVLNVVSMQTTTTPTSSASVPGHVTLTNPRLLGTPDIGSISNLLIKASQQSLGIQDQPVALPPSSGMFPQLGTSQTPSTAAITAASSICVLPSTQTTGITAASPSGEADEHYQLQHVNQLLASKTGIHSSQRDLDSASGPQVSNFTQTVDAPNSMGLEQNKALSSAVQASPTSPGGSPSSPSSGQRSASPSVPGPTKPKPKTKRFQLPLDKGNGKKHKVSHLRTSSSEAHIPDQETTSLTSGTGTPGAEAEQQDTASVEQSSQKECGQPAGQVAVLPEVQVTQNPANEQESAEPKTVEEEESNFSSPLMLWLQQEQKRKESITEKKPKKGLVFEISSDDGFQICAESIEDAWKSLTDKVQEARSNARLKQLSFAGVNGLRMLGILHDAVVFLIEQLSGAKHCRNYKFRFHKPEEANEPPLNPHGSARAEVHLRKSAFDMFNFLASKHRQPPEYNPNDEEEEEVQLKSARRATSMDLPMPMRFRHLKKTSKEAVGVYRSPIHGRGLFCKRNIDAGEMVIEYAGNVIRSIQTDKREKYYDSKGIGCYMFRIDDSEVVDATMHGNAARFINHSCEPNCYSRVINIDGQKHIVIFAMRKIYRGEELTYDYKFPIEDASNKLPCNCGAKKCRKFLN

half-life at 1 µM [1]: 1.17 h
AUC(0-inf) [2]: 424 ng·h/mL
IC50 [3]: 12.6 µM
AUC(0-inf) [5]: 1740 ng·h/mL
inhibition [6]: Dose-Dependent Effect
AUC(0-t) at 24 h [7]: 1320 ng·h/mL
Cmax [8]: 159 ng/mL
inhibition [9]: Active
Tmax [10]: 2 h
SMILES: CN1CCN(c2cc(F)c(-c3ccc(C(=O)N(C)C)cc3)cc2Nc2ncnc(Cl)c2N)CC1
inhibition in vivo at 40 mg/kg [4]: 39.4%
